Data set [1] concerns skin lesions (basal cell carcinomas) of Krt6a-cre: Ptch1^neo/neo mice. Put plainly: Topical treatment of basal cell carcinomas, tumor area by HE/ImageJ. The class given is in vivo, mouse.
Data set [2] can be described thus: Solubility in deionized water.
Data set [3] is described as follows: Plasma half-life from mouse blood samples. In kind it is in vivo. The conditions noted are these: intraperitoneal.
For data set [4], the system named is Hh signaling-dependent motor neuron differentiation (E14Tg2a.4 embryonic stem cells). In kind it is cell-based, mouse. The essentials: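 Mouse E14Tg2a.4 ES cells seeded at 5 × 10^5 cells/mL in ES medium without LIF on ultra-low-adhesion plates for 2 days to form embryoid bodies. Motor neurons induced with retinoic acid 100 nmol/L plus purmorphamine 2.5 µmol/L for 5–7 days, with test compound in the induction medium. Read-outs: Hb9 immunofluorescence, and real-time PCR of Hip, FoxA2, Olig2 and Hb9.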

Data set [5] has as its system Hh target genes in skin of Krt6a-cre: Ptch1^neo/neo mice. Nature of the data set: Hh target gene expression in treated skin. The conditions noted are these: Figure 5C. In kind it is in vivo, mouse. In short, it runs like this: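 Tumour-bearing transgenic mice received test compound in 70% ethanol, applied topically to the abdominal skin daily for 21 days; 70% ethanol on the mid-belly served as control. Skin halves were frozen at –80°C. TRIzol total RNA (1 µg) was reverse-transcribed. Gene-specific probes were used for qPCR, with triplicate CT values analysed by the comparative CT method, normalised to 18S RNA and expressed relative to a calibrator.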

The results in this text go back to paper PMC4013422 (Chinese Journal of Cancer, 2011).

As a reminder, the half-life is how long it takes for the measured level to halve. A low value points to fast loss. What is called IC50 is the concentration needed to halve the response being measured.

Consider “3-Keto-N- (aminoethyl-aminocaproyl-dihydro-cinnamoyl) (KAAD)-Cyc [KAAD-Cyc]”, for which the “Reduction of tumor area” value in data set [1] (KAAD-Cyc (1 µmol/L topical per methods), data not shown) was “more than half”. Further, in data set [2], the Solubility in water entry is recorded as “not water soluble”.

In data set [3], `CC1=C2C[C@H]3[C@@H](CC=C4C[C@@H](O)CC[C@@]43C)[C@@H]2CC[C@]12O[C@@H]1C[C@H](C)CN[C@H]1[C@H]2C` [Cyc, Cyclopamine] yielded a half-life of 60 to 240 min. The half-inhibitory concentration (IC50) in data set [4] (Mus musculus, Neuron, read-out: IC50, inhibitory activity for Hh signaling-dependent motor neuron differentiation) is 300 nM. Further, the “Effect on motor neuron differentiation / expression of differentiation markers” value in data set [4] (compound at 50 nmol/L) is “no significant effects”. In data set [1] (Cyc treatment group, topical daily for 21 days), the “Maximum reduction in tumor area” value was “less than 5%”. Also, the “Hedgehog target gene expression (HIP and Ptch1), RT-PCR” value in data set [5] is “little effects”.
